# Source: PMC9811456 (Molecular Pharmaceutics, 2022)
# Values joined by “and” are separate entries in the source; they are usually repeats but may differ in a detail not shown here. Identical values can stand only once. “Also recorded” adds a separate entry of the source.
# Assays:
# HHV-8 (BCBL-1) = experiment: Antiviral qPCR assay, HHV-8; assay type: cell-based, human herpes virus 8; details: for SI HHV-8 (BCBL-1): CC50/EC50; for EC50: Homo sapiens, BCBL1, 168 h, read-out: EC50 HHV-8 (BCBL-1)
# ADV5 (Adenoid 75) = experiment: Antiviral CPE assay, ADV5; assay type: cell-based, adenovirus (AdV-5); details: CC50/EC50
# HSV2 (G) = experiment: microbe, parasite or virus in culture; assay type: cell-based, herpesvirus 2 (HSV-2)
# MCMV (Smith) = experiment: Antiviral qPCR assay, MCMV in MEF cells; assay type: cell-based, murine cytomegalovirus; details: CC50/EC50
# HHV-6B (Z29) = experiment: Antiviral qPCR assay, HHV-6B; assay type: cell-based, human herpes virus-6B; details: for SI HHV-6B (Z29): CC50/EC50; for EC50: Homo sapiens, MOLT-3, 168 h, read-out: EC50 HHV-6B (Z29)
# [1] = Metabolic stability in rat hepatocytes; assay type: in vitro ADME
# Summary of the method: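 In hepatocyte stability, compound at 1 μM was incubated in duplicate with 0.5 × 10^6 cells/mL at 37 °C. Samples were taken over 2 h and quenched and precipitated with ice-cold methanol (1:1). The soluble fraction was analysed by LC–MS/MS.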
# HCMV (AD169) = experiment: Antiviral CPE assay, HCMV AD169; assay type: cell-based, human cytomegalovirus; details: CC50/EC50
# VZV (Ellen) = experiment: microbe, parasite or virus in culture; assay type: cell-based, varicella-zoster virus
# [2] = system: human foreskin fibroblast (HFF) cells; experiment: Intracellular conversion to CDV-PP, HFF model; assay type: cell-based; details: 30 nM, 72 h
# Summary of the method: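 Primary HFF cells (passage ≤10) were seeded at 6 × 10^6 per T-75 flask for 24 h. They were exposed in triplicate to 30 nM compound or vehicle in DMEM/2% FBS at 37 °C, 5% CO2 for 72 h, after preincubating the dosing solutions 24 h at 37 °C. Half the flasks were counted. The rest were rinsed in chilled saline and lysed in methanol:water 70:30. Prodrug, CDV and CDV-PP were measured by LC–MS/MS (5–2000 nM qualified range). Results are mean ± SD.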
# [3] = cited from earlier work
# [4] = PK in mice after a single intravenous dose; assay type: in vivo; details: mouse, plasma, 1 mg/kg
# JC virus (MAD-4) = experiment: Antiviral qPCR assay, JC virus; assay type: cell-based; details: for SI JC virus (MAD-4): CC50/EC50; for EC50: JC polyomavirus, COS-7, 168 h, read-out: EC50 JC virus (MAD-4)
# BK virus (Gardner) = experiment: Antiviral qPCR assay, BK virus; assay type: cell-based; details: CC50/EC50
# EBV (Akata) = experiment: Antiviral qPCR assay, EBV; assay type: cell-based, Epstein–Barr virus; details: for SI EBV (Akata): CC50/EC50; for EC50: human gammaherpesvirus 4, Akata, 72 h, read-out: EC50 EBV (Akata)
# [5] = Oral pharmacokinetics and biodistribution in mice; assay type: in vivo, male CFW mice
# HSV1 (E-377) = experiment: microbe, parasite or virus in culture; assay type: cell-based, herpesvirus 1 (HSV-1)
# HSV-1 = details: read-out: EC50 against HSV-1; published data ref 42; cited from earlier work
# HCMV = details: read-out: EC50 against CMV; cited from earlier work
# VZV = details: read-out: EC50 against VZV; published data ref 42; cited from earlier work
# HCMV (GDG^RK17) = experiment: Antiviral assay, HCMV GDGRK17; assay type: cell-based, human cytomegalovirus; details: CC50/EC50; single replicate
# vaccinia (Copenhagen) = experiment: microbe, parasite or virus in culture; assay type: cell-based
# HSV-2 = details: read-out: EC50 against HSV-2; published data ref 42; cited from earlier work
# [6] = system: human adenovirus type 6 (AdV 6), strain tonsil 99 (HAdV-C6); experiment: Hamster model of AdV; assay type: in vivo, immunosuppressed male Syrian hamsters; details: IP, 37 mg/kg induction then 20 mg/kg three times weekly
# Summary of the method: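 Male Syrian hamsters were immunosuppressed with IP cyclophosphamide (140 mg/kg induction, then 100 mg/kg). They received IV 3 × 10^10 pfu/kg AdV 6. There were 7 groups (n = 15), including uninfected vehicle and drug-only (1 mg/kg PO QD) controls. Test compound was given at 0.1, 0.3 or 1 mg/kg, and CDV IP (37, then 20 mg/kg thrice weekly) from day −1. Animals were weighed and observed daily. Liver TCID50 (HEK-293) was taken day 5, with serum transaminases. Survival was compared by log-rank and weight by mixed-effect analysis.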
# [7] = equimolar oral doses, BCV vs NPP-669
structure (smiles),measurement,setting,value
"CCCCCCCCCCCCCCCCOCCCOP(=O)(O)CO[C@H](CO)Cn1ccc(N)nc1=O [BCV, brincidofovir]",SI HHV-8 (BCBL-1),HHV-8 (BCBL-1),690
same,EC50,HHV-8 (BCBL-1),1 nM
same,SI ADV5 (Adenoid 75),ADV5 (Adenoid 75),46
same,SI HSV2 (G),HSV2 (G); CC50/EC50,>50
same,EC50,"HSV2 (G); Human alphaherpesvirus 2, HFF, read-out: EC50 HSV2 (G)",20 ± 10 nM
same,SI MCMV (Smith),MCMV (Smith),>244
same,SI HHV-6B (Z29),HHV-6B (Z29),16
same,EC50,HHV-6B (Z29),30 ± 20 nM
same,half-life at 1 μM,[1],2.37 h
same,hepatocyte CLint at 1 μM,[1],9.73 µL/min/1e6 cells
same,SI HCMV (AD169),HCMV (AD169),540
same,SI VZV (Ellen),VZV (Ellen); CC50/EC50,114
same,EC50,"VZV (Ellen); Human alphaherpesvirus 3, HFF, read-out: EC50 VZV (Ellen)",5 ± 5 nM
same,intracellular pro-drug level,[2],highest levels of intracellular pro-drug
same,GI toxicity,[3]; daily doses at 10 mg/kg ref 36,GI toxicity was noted
same,NOAEL,"[3]; twice weekly, in rats over 13 weeks ref 36",15 mg/kg
same,AUC,[4],171 ng·h/mL
same,Cmax,[4],491 ng/mL
same,Vd,[4],3.7 L/kg
same,clearance,[4],122 mL/min/kg
same,half-life,[4],0.4 h
same,SI JC virus (MAD-4),JC virus (MAD-4),>3
same,EC50,JC virus (MAD-4),350 ± 260 nM
same,SI BK virus (Gardner),BK virus (Gardner),180
same,SI EBV (Akata),EBV (Akata),>11
same,EC50,EBV (Akata),90 ± 90 nM
same,prodrug exposure in liver tissue,[5]; [7],significantly higher levels than NPP-669
same,prodrug levels in intestinal tissue,[5]; [7],retained at substantially higher levels than NPP-669 in the intestinal tissue
same,plasma levels over 24 h,"[5]; single oral dose, NPP-669 30 mg/kg, BCV equimolar (26 mg/kg)",> 0.003 μM and > 2 ng/mL
same,SI HSV1 (E-377),HSV1 (E-377); CC50/EC50,>33
same,EC50,"HSV1 (E-377); Human alphaherpesvirus 1, HFF, read-out: EC50 HSV1 (E-377)",30 ± 20 nM
"Nc1ccn(C[C@@H](CO)OCP(=O)(O)O)c(=O)n1 [CDV, cidofovir]",SI HHV-8 (BCBL-1),HHV-8 (BCBL-1),>67
same,EC50,HHV-8 (BCBL-1),1500 ± 700 nM
same,EC50,HSV-1,3000 to 5000 nM
same,SI ADV5 (Adenoid 75),ADV5 (Adenoid 75),>23
same,EC50,HCMV,~1000 nM
same,SI HHV-6B (Z29),HHV-6B (Z29),10
same,EC50,HHV-6B (Z29),7090 ± 3590 nM
same,EC50,VZV,500 nM
same,SI HCMV (GDG^RK17),HCMV (GDG^RK17),>1034
same,intracellular levels of CDV or CDV-PP,[2]; below the detection limit,≤ 10 ng/mL
same,SI JC virus (MAD-4),JC virus (MAD-4),>8
same,EC50,JC virus (MAD-4),18400 ± 16000 nM
same,SI BK virus (Gardner),BK virus (Gardner),>26
same,SI EBV (Akata),EBV (Akata),>10
same,EC50,EBV (Akata),10100 ± 3440 nM
same,SI vaccinia (Copenhagen),vaccinia (Copenhagen),>10
same,EC50,"vaccinia (Copenhagen); Orthopoxvirus vaccinia, HFF, read-out: EC50 vaccinia (Copenhagen)",14600 nM
same,EC50,HSV-2,5000 to 6000 nM
same,toxicity of the dose needed for antiviral efficacy,[6],low-grade toxicity; also recorded: toxic dose
Nc1nc(O)c2ncn(COC(CO)CO)c2n1 [ganciclovir],SI MCMV (Smith),MCMV (Smith),>19
same,SI HCMV (AD169),HCMV (AD169),>92
